Compound activity as filed in PubChem BioAssay.
M1 ag parental = M1 agonist counterscreen hit in parental CHO-K1 cells; Fluo-8 calcium fluorescence; scaled to maximal ATP response, vehicle zero; activation, % at 3 µM; hit rate 0.48% among 360,000; in the data active means activation above about 15%;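 further: untransfected CHO-K1 host cells lacking M1 receptor as counterscreen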
OX1R antag-1 = human HCRTR1 antagonism; O43613; CHO/OX1R cells, Fluo-8 calcium fluorescence, orexin A; inhibition, % at 5 µM; hit rate 0.43% among 330,000; AID 434989;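 active means inhibition above its plate's threshold, mean inhibition of all tested compounds on the plate plus 3 SD, cut at about 37% in these data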;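 further: 0% = orexin A challenge wells and 100% = SB-334867-A antagonist wells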
Target sequence (O43613 whole entry, looked up): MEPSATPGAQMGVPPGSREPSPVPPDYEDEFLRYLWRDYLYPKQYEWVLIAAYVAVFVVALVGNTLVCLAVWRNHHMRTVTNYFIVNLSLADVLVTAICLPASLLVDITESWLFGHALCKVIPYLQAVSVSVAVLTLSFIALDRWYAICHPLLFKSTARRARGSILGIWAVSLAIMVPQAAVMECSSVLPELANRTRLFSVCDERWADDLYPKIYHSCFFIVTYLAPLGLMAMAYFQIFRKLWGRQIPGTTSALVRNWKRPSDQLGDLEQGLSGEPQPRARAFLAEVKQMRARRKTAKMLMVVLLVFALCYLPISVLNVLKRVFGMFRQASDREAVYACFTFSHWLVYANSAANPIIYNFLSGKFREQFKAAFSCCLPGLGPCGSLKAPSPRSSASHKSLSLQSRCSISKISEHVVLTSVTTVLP
CHO-K1 Ca antag = nonselective inhibitor or artifact in parental CHO-K1 cells. ATP-induced calcium, Fluo-8 fluorescence. inhibition, % at 3 µM. hit rate 0.6% among 360,000. AID 602250;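 active means inhibition above a per-plate cutoff, the plate's mean sample inhibition plus 3 SD, cut at about 24% in these data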;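 further: 0% = DMSO plus EC80 ATP and 100% = DMSO alone without ATP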
OX1R antag-2 = blocks the human orexin 1 receptor. inhibition, % at 6.6 µM. hit rate 1.8% among 330,000. OX1R-expressing cells, FRET antagonist read-out. O43613; in the data active means inhibition mostly above about 38%, no sharp cut-off; inactive means mostly below about 40%;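 further: 0% = agonist challenge alone and 100% = reference antagonist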
CHO parental Ca = counter-screen: ATP calcium response change in parental CHO cells; parental CHO-K1, ATP-induced calcium, Fluo-8 fluorescence; inhibition, % at 5.6 µM; hit rate 0.63% among 330,000; AID 463079;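 active means inhibition above that plate's mean sample inhibition plus 3 SD, cut at about 26% in these data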;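 further: 0% = ATP-challenged DMSO wells and 100% = DMSO wells without ATP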
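Material: Parental CHO cells | Reagent: ATP | Compound dosing: Single nominal dose of 5.6 µM per compound | Detection: Intracellular calcium via Fluo-8 no-wash fluorescent dye | Read-out: % inhibition of ATP-induced calcium mobilization | Benchmarks: Low control ATP plus DMSO, high control DMSO only | Replicates: Singlicate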
CHO-K1 Ca PAM = counter-screen for M1 PAMs: effect in parental CHO-K1 cells; ATP EC20, Fluo-8 calcium fluorescence; 0% at ATP EC20, 100% at ATP max; activation, % at 3 µM; AID 602247; hit rate 0.02% among 360,000;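 active means activation above the run cutoff, the mean activation of all test compounds plus 3 SD, cut at about 40% in these data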;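 further: peak over basal fluorescence ratio in a 140 s read after ATP addition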
An asterisk follows results filed as active; / = no result given. Sampled rows, rich in hits. Any-hit rate of the full collection: about 2.9%.

SMILES	M1 ag parental	OX1R antag-1	CHO-K1 Ca antag	OX1R antag-2	CHO parental Ca	CHO-K1 Ca PAM
O=[N+]([O-])c1ccc(N2CCN(c3ccccn3)CC2)c(Cl)c1	3	-36	-11	12	-23	3
CC(=O)c1ccc(NC(=O)CN2CCCCCC2)cc1	1	-5	-17	5	1	-7
O=C(Nc1cccc(Cl)c1)C1CCCN(S(=O)(=O)c2ccc(F)cc2)C1 (centres undefined)	5	-5	-23	42*	-17	29
CC1(C2CC2)NC(=O)N(CC(=O)Nc2ccc(C(F)(F)F)cc2)C1=O (centres undefined)	0	-19	-16	5	-12	10
COCC(=O)NC1CCN(CC(=O)Nc2ccc(OC)cc2[N+](=O)[O-])CC1	0	-21	-14	41*	-1	4
COC(=O)c1cccc(S(=O)(=O)N(Cc2ccco2)Cc2cc3ccc(OC)cc3[nH]c2=O)c1	5	15	-15	40*	-18	3
c1ccc(CNc2ncnc3sccc23)cc1	13	25	5	10	20	-25
COC(=O)c1ccc(/C(O)=C(\C#N)c2nc3ccccc3s2)cc1	4	-11	-18	50	7	13
Nc1nc(Nc2ccccc2)nc(NCc2ccccc2)c1[N+](=O)[O-]	20*	-40	-1	38	-27	15
COc1ccc(C(=O)NCCCN2CCOCC2)cc1	0	-7	-18	27	1	15
CN=C1C([N+](=O)[O-])=CC=C2C1=NC1(CCCCC1)N2O	0	-7	-5	50*	-4	19
Cc1oc(C(C)(C)C)cc1C(N)=O	1	-12	-11	11	-5	7
O=C1NC(=O)/C(=C/c2cccc3ccccc23)S1	4	-23	-7	30*	-3	10
CC(=O)Nc1ccc(S(=O)(=O)Nc2ccccc2N2CCOCC2)cc1	1	9	8	12	5	-1
CN(C)c1ccc(N=Nc2ccc(S(N)(=O)=O)cc2)cc1	1	2	-16	23	3	26
CC(C)COc1ccc(-c2nn(-c3ccccc3)cc2C(=O)Nc2nccs2)cc1	4	26	22	6	39*	11
CN(C)C(=O)CSc1nnc(-c2ccco2)n1-c1ccccc1	1	/	-4	/	/	16
CN1CC(=O)N2C(c3ccc(Cl)cc3)c3[nH]c4ccccc4c3C[C@H]2C1=O (some centres undefined)	24*	-13	9	8	-19	19
Cc1ccc2nc(CSc3nc(C)cc(C)c3C#N)[nH]c2c1	1	-28	-12	41*	-10	-12
O=C(CSc1ncnc2[nH]ncc12)Nc1nc(-c2ccc(F)c(F)c2)cs1	15	45*	18	52*	42*	-2
COc1ccc(NC(=O)COC(=O)CN2C(=O)c3ccccc3C2=O)cc1	1	/	-3	/	/	21
Cc1cc(C(=O)NNC(=O)c2cccs2)c(C)o1	0	-9	-12	-4	-2	-8
Cc1nnsc1C(=O)NC1CCCc2c1cnn2-c1ccccc1F (centres undefined)	11	-2	7	15	6	3
COC(=O)c1ccsc1NC(=O)CN1CCN(c2ncccn2)CC1	0	-23	25*	15	-7	-22
CC(=O)Nc1nnc(S(=O)(=O)N2CCN(c3ccc(Cl)cc3[N+](=O)[O-])CC2)s1	0	-34	4	13	-17	2
COc1ccc(C2C(C(=O)N3CCCC3)c3cc(OC)c(OC)cc3C(=O)N2C)cc1 (centres undefined)	0	-22	26*	8	-8	-8
N=c1c(C(=O)NCc2ccc3c(c2)OCO3)cc2c(=O)n3ccccc3nc2n1CC1CCCO1 (centres undefined)	0	-31	0	69*	-19	0
COc1ccc(Nc2nccc(N(C)C)c2C#N)cc1	6	15	7	6	-5	7
c1ccc(CNc2nc(NCCc3ccncc3)c3sccc3n2)cc1	93*	/	99*	/	/	-14
COc1cc(/C=C2\SC(=S)N(C(C(=O)O)c3ccccc3)C2=O)ccc1O (centres undefined)	29*	22	7	6	21	-15
